{"data": "Measured values collected from several papers", "target": "Ephrin type-B receptor 3 (EPHB3, Homo sapiens, UniProt P54753)", "Sequence (P54753 34-998, as in one of the studies)": "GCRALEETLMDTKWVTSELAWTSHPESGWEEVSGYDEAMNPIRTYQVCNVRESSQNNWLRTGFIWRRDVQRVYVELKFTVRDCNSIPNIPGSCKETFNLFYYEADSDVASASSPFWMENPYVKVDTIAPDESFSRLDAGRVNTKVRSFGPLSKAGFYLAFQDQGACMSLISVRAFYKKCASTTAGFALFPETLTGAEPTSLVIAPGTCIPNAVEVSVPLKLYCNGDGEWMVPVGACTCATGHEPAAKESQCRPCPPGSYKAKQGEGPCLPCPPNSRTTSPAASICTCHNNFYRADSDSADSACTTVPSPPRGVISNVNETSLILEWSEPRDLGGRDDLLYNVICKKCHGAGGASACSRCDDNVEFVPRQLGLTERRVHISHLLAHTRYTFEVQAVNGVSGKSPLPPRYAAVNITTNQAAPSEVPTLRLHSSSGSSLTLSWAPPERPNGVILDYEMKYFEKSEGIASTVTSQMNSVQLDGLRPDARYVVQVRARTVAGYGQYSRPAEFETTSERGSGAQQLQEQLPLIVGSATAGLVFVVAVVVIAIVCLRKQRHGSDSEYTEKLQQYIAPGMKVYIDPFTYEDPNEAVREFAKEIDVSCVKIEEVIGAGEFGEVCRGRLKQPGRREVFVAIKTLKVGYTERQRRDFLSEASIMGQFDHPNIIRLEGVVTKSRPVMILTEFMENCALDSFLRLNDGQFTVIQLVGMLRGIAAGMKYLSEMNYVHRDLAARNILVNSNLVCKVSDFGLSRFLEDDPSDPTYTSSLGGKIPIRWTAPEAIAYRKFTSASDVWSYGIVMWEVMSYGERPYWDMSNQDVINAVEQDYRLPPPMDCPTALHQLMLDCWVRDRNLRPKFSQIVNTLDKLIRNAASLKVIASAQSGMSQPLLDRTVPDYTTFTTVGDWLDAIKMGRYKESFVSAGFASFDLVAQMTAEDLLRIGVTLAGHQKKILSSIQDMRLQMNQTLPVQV"}
{"SMILES": "CCS(=O)(=O)c1cc2cc(C[C@@](O)(CC(C)(C)c3ccc(F)cc3C(N)=O)C(F)(F)F)[nH]c2cn1", "assay": "cell-free assay, competition with immobilised ligand", "setting": "1 µM", "remaining binding [%]": 92}
{"SMILES": "CNC(=O)[C@@H]1CC[C@@H](n2c(-c3ccc4cnccc4c3)nc3ccc(C(=O)NCc4cccc(C(N)=O)c4)cc32)C1", "assay": "binding, competition with immobilised ligand", "setting": "1 µM", "remaining binding [%]": 100}
{"SMILES": "F[C@@H]1CCN(c2nccc(-c3cnn4ncccc34)n2)C1", "assay": "binding", "setting": "1 µM", "remaining binding [%]": 77}
{"SMILES": "COc1ncc2cc3ccccc3nc2c1C#N", "assay": "cell-free assay, competition with immobilised ligand", "setting": "5 µM", "remaining binding [%]": 1.4}
{"SMILES": "Cc1cc(-n2nc(Cc3cc(F)cc(C(F)(F)F)c3)nc2C)ccc1C(N)=O", "assay": "cell-free assay, competition with immobilised ligand", "setting": "1 µM", "remaining binding [%]": 100}
{"SMILES": "Cc1cnn2ncc(-c3ccnc(N(C)C)n3)c2c1", "assay": "binding", "setting": "1 µM", "remaining binding [%]": 100}
{"SMILES": "O=C(NCC1CCOCC1)c1n[nH]cc1NC(=O)c1c(F)cccc1F", "assay": "binding, competition with immobilised ligand", "setting": "1 µM", "remaining binding [%]": 100}
{"SMILES": "O=C(NCCCN1CCOCC1)c1ccc(Nc2ncc(Cl)c(-c3ccc(Cl)s3)n2)cc1", "assay": "binding, competition with immobilised ligand", "setting": "1 µM", "remaining binding [%]": 95}
{"SMILES": "O=S(=O)(NC1CCC(c2cc(F)ccc2F)(S(=O)(=O)c2ccc(Cl)cc2)CC1)C(F)(F)F (centres unmarked)", "assay": "cell-free assay, competition with immobilised ligand", "setting": "1 µM", "remaining binding [%]": 100}
{"SMILES": "C[C@@H]1CCN(c2nccc(-c3cnn4ncccc34)n2)C1", "assay": "binding", "setting": "1 µM", "remaining binding [%]": 100}
{"SMILES": "O=C(NCCCN1CCOCC1)c1ccc(Nc2nccc(-c3cc4ccccc4s3)n2)cc1", "assay": "binding, competition with immobilised ligand", "setting": "1 µM", "remaining binding [%]": 93}
{"SMILES": "COc1ccc2c(c1)O[C@H](c1ccc(OC)c(OC)c1)C[C@@H]2NC(=O)C1(c2ccc3c(c2)OC(F)(F)O3)CC1", "assay": "cell-free assay, competition with immobilised ligand", "setting": "1 µM", "remaining binding [%]": 91}
{"SMILES": "c1cncc(-c2cccc(Nc3nccc(NC4CCCCC4)n3)c2)c1", "assay": "binding, competition with immobilised ligand", "setting": "10 µM", "remaining binding [%]": 89}
{"SMILES": "N[C@H]1CCN(c2nccc(-c3cnn4ncccc34)n2)C1", "assay": "binding", "setting": "1 µM", "remaining binding [%]": 97}
{"SMILES": "O=C(NCCCC1CCCCC1)c1ccc(CNC(=O)c2cnn(-c3ccccc3)c2C(F)(F)F)cc1", "assay": "cell-free assay, competition with immobilised ligand", "setting": "0.1 µM", "remaining binding [%]": 79}
{"SMILES": "CC1CCCN1c1nccc(-c2cnn3ncccc23)n1 (centres unmarked)", "assay": "binding", "setting": "1 µM", "remaining binding [%]": 89}
{"SMILES": "C=CC(=O)N1CCC(C(=O)NCC(=O)N2CCN(c3nc(-c4cnc(N)nc4C(F)F)nc(N4CCOCC4)n3)CC2)CC1", "assay": "binding, competition with immobilised ligand", "setting": "1 µM", "remaining binding [%]": 98}
{"SMILES": "c1cnn2ncc(-c3ccnc(N4CCC45COC5)n3)c2c1", "assay": "binding", "setting": "1 µM", "remaining binding [%]": 87}
{"SMILES": "COCCOc1nc(-c2ccc(Cl)nc2)nc2c1CN(C(=O)c1ncn3ccccc13)CC2", "assay": "cell-free assay, competition with immobilised ligand", "setting": "0.1 µM", "remaining binding [%]": 100}
{"SMILES": "CCN1CCN(Cc2ccc(C(=O)Nc3ccc(C)c(Oc4ccc5c(c4)CC(=O)N5)c3)cc2C(F)(F)F)CC1", "assay": "binding, competition with immobilised ligand", "setting": "1 µM", "remaining binding [%]": 100}
